Results: ChEMBL document CHEMBL4342473, “Lead Optimization of Benzoxazolone Carboxamides as Orally Bioavailable and CNS Penetrant Acid Ceramidase Inhibitors” (J Med Chem, 2020)
Active and inactive are the calls of the source. No cut-off for these calls is given here.

Experiments:
[1] = Ratio of unbound drug level in brain of C57BL/6J/129SvEV mouse model of Gaucher's disease at 90 mg/kg, ip administered once daily for 14 days measured 1 hr post-last dose to EC50 for inhibition of acid ceramidase in Krabbe's disease patient-derived primary fibroblasts; type: organism-based; conditions: in vivo
Summary of the method: (§1)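 Gaucher-model 4L;C* mice (N = 4–8, mixed sexes) got 30 or 90 mg kg–1 i.p. once daily for 14 days from postnatal day 5 and were sacrificed 1 h after the day-14 dose. Compound levels were measured in plasma and brain, and unbound brain level came from brain fraction unbound (two technical replicates). The reference EC50 was from Krabbe patient primary fibroblasts incubated 2 h across concentrations (two independent experiments, duplicates).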

[2] = target: T1, Acid ceramidase (Homo sapiens) (UniProt Q13510); test: Inhibition of acid ceramidase in human SH-SY5Y cells assessed as increase in intracellular accumulation of Cer (d18:0/16:0) at 10 uM measured up to 6 hrs by LC/MS analysis; type: cell-based
T1 sequence (whole entry): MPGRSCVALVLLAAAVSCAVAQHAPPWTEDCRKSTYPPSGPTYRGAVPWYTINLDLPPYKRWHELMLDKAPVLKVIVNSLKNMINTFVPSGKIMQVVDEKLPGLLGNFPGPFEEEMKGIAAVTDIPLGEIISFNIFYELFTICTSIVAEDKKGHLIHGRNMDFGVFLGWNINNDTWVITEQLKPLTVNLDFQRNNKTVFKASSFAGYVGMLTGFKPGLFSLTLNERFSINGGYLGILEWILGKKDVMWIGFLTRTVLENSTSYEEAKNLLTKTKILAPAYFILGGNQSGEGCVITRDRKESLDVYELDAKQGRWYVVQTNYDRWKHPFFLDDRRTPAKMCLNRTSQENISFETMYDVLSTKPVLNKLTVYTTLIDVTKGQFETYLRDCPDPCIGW
Summary of the method: (§2)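 Human neuroblastoma SH-SY5Y cells incubated with compound at 10 μM for 30 min, 1 h, 3 h and 6 h; AC activity by LC/MS-based activity assay; Cer (d18:0/16:0), Cer (d18:1/16:0), sphingosine, SM (d18:1/16:0) and HexCer (d18:1/16:0) quantified by LC/MS.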

[3] = Unbound plasma concentration in C57BL/6J/129SvEV mouse model of Gaucher's disease at 30 mg/kg, ip administered once daily for 14 days measured 1 hr post last dose; type: ADME, organism-based; conditions: in vivo
Summary of the method: (§3)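 4L;C* mice dosed i.p. once daily for 14 days, killed 1 h after last dose (day 14); plasma and brain drug levels measured; unbound concentrations from plasma and brain unbound fractions (mean of two technical replicates); N = 4–8, mixed sexes.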

[4] = Unbound plasma concentration in C57BL/6J/129SvEV mouse model of Gaucher's disease at 90 mg/kg, ip administered once daily for 14 days measured 1 hr post last dose; type: ADME, organism-based; conditions: in vivo; summary of the method: as §3
[5] = target: T1, Acid ceramidase (Homo sapiens); test: Inhibition of acid ceramidase in human SH-SY5Y cells at 10 uM using N-lauroyl ceramide as substrate by LC/MS analysis; type: cell-based; conditions: TDE = time-dependent effect; summary of the method: as §2
[6] = Ratio of unbound drug level in brain of twitcher mouse model of Krabbe's disease at 90 mg/kg,ip administered once daily for 20 days measured 1 hr post-last dose to EC50 for inhibition of acid ceramidase in Krabbe's disease patient-derived primary fibroblasts; type: organism-based; conditions: in vivo
Summary of the method: (§4)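 Twitcher mice (3 males + 3 females per group) got 30 or 90 mg kg–1 i.p. once daily for 20 days from postnatal day 10 and were sacrificed 1 h after the day-20 dose. Plasma and brain levels were measured, and unbound brain level came from brain fraction unbound (two technical replicates). The EC50 was from Krabbe patient primary fibroblasts exposed 2 h to a concentration series (two independent experiments, duplicates).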

[7] = target: T2, Lysosomal acid glucosylceramidase (Homo sapiens) (UniProt P04062); test: Inhibition of human full length GCase at 1 to 10 uM using 4-MUG as fluorogenic substrate incubated for 15 mins by fluorescence based assay
T2 sequence (whole entry): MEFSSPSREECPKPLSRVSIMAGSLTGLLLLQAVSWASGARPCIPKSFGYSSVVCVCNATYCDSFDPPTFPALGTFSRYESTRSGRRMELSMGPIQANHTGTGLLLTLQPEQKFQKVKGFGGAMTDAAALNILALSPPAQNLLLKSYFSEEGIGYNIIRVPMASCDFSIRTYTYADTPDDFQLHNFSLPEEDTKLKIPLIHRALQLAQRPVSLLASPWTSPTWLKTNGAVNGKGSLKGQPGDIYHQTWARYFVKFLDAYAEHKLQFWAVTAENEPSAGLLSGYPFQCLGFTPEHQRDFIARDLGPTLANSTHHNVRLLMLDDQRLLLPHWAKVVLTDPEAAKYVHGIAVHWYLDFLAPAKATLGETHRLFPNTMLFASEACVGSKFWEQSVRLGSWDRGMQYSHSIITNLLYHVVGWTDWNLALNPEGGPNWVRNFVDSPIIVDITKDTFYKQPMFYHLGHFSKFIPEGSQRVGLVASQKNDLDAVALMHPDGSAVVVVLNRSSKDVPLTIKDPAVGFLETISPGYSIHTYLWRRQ

Acid ceramidase = target: T3, Acid ceramidase (Homo sapiens, UniProt Q13510); test: Time-dependent inhibition of human acid ceramidase expressed in HEK293 cells using Rbm14-12 as substrate by fluorescence assay; type: cell-based
T3 sequence (Q13510 whole entry): T1 sequence (whole entry)
Summary of the method: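 hAC-enriched lysates with fluorogenic substrate Rbm 14-12; vehicle 1% DMSO; time-dependent inhibition analysed for ki/KI and ki; two independent experiments, each in two technical replicates.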

[8] = target: T1, Acid ceramidase (Homo sapiens); test: Inhibition of acid ceramidase in human SH-SY5Y cells assessed as change in intracellular accumulation of HexCer (d18:1/16:0) up to 10 uM measured after 3 hrs by LC/MS analysis; type: cell-based
Summary of the method: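 SH-SY5Y neuroblastoma cells exposed 3 h to 1, 2.5, 5 and 10 μM; AC activity by LC/MS-based assay; ceramide species, sphingosine, SM and HexCer (d18:1/16:0) quantified by LC/MS; means ± S.E.M. of at least six determinations, experiment repeated twice.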

[9] = Unbound drug level in brain of twitcher mouse model of Krabbe's disease at 30 mg/kg,ip administered once daily for 20 days measured 1 hr post-last dose; type: ADME, organism-based; conditions: in vivo
Summary of the method: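 Twitcher mice dosed i.p. once daily for 20 days, sacrificed 1 h after last dose (day 20); drug measured in plasma and brain; unbound levels from unbound fractions (mean of two technical replicates); N = 3 males + 3 females per group.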

[10] = Ratio of unbound drug level in brain of C57BL/6J/129SvEV mouse model of Gaucher's disease at 30 mg/kg, ip administered once daily for 14 days measured 1 hr post-last dose to EC50 for inhibition of acid ceramidase in Krabbe's disease patient-derived primary fibroblasts; type: organism-based; conditions: in vivo; summary of the method: as §1
[11] = Unbound drug level in brain of C57BL/6J/129SvEV mouse model of Gaucher's disease at 30 mg/kg, ip administered once daily for 14 days measured 1 hr post-last dose; type: ADME, organism-based; conditions: in vivo; summary of the method: as §3
[12] = target: T1, Acid ceramidase (Homo sapiens); test: Inhibition of acid ceramidase in human SH-SY5Y cells assessed as decrease in sphingosine level at 10 uM measured up to 6 hrs by LC/MS analysis; type: cell-based; summary of the method: as §2
[13] = Ratio of unbound drug level in brain of twitcher mouse model of Krabbe's disease at 30 mg/kg,ip administered once daily for 20 days measured 1 hr post-last dose to EC50 for inhibition of acid ceramidase in Krabbe's disease patient-derived primary fibroblasts; type: organism-based; conditions: in vivo; summary of the method: as §4

SMILES: CC(C)CNC(=O)n1c(=O)oc2cc(C3CCN(C)CC3)ccc21
- Ratio [1]: 6.4
- inhibition [2]: Active
- Cp(f) [3]: 420 nM
- Cp(f) [4]: 2320 nM
- inhibition [5]: Tde
- Ratio [6]: 5.2
- inhibition [7]: inactive
- kinact (Acid ceramidase): 0.15 min⁻¹
- inhibition [8]: inactive
- Drug uptake(free) [9]: 0.8 µM
- Ratio [10]: 1.9
- Drug uptake(free) [11]: 0.77 µM
- inhibition [12]: Active
- Ratio [13]: 2
